A selection: hits, their analogues and other compounds. The true share with any hit is near 3.2%.
TRPN1 ag: zebrafish TRPN1 channel agonists, primary screen, cell-based, HEK293, calcium fluorescence. transient receptor potential cation channel N1 (TRPN1/NompC), Danio rerio. HEK293 zebrafish TRPN1-YFP, Fluo-8 calcium fluorescence; 100% = response to 87 µM carbachol. activation, % at 3 µM. hit rate 0.18% among 220,000;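 active = activation above its plate's cutoff, the mean activation of test wells on that plate plus 3 SD, cut at about 19% in these data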;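 note: 0% = DMSO alone and 100% = 87 µM carbachol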
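Material – zebrafish TRPN1-YFP in HEK293 cells · Doses – 3 µM single point · Schedule – dye 1 h 37 °C plus 30 min RT · Signal – Fluo-8 calcium fluorescence, excitation 470-495 nm, emission 515-575 nm · Read-out – % activation versus carbachol response · Control set – carbachol high, DMSO low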
OX1R antag-1: antagonists of human orexin 1 receptor (OX1R); Orexin/Hypocretin receptor type 1 (Homo sapiens), O43613; hit rate 1.8% among 330,000; OX1R-expressing cells, FRET antagonist read-out; AID 485270, 2010; inhibition, % at 6.6 µM; in the data active = inhibition mostly above about 38%, no sharp cut-off; inactive = mostly below about 40%;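 note: 0% = agonist challenge alone and 100% = reference antagonist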
GPR7 antag: GPR7 receptor antagonists, primary screen, cell-based, fluorescence, single concentration; GPR7-expressing cells, fluorescence antagonist assay; inhibition, % at 4.4 µM; hit rate 1.1% among 290,000; AID 1861, 2009; in the data active = inhibition above about 16%, passing the limit was not always enough;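 note: cells stimulated with the agonist NPW; 0% = agonist with vehicle and 100% = vehicle without agonist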
Target sequence (P48145 whole entry, looked up): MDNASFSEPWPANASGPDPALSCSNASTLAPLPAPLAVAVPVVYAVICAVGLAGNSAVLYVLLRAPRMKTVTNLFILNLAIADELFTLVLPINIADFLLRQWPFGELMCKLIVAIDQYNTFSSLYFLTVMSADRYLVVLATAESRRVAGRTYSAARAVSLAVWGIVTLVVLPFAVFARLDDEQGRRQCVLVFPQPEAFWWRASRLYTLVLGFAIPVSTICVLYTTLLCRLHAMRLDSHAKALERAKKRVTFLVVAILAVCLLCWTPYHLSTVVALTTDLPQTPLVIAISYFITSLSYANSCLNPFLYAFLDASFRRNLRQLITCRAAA
CHO parental Ca: ATP-evoked calcium signal inhibitors, parental CHO, primary screen, counter-screen for OX1R antagonist project, cell-based, fluorescence, Fluo-8 calcium dye | parental CHO-K1, ATP-induced calcium, Fluo-8 fluorescence | inhibition, % at 5.6 µM | hit rate 0.63% among 330,000 | AID 463079, 2010;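 active = inhibition above that plate's mean sample inhibition plus 3 SD, cut at about 26% in these data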;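 note: 0% = ATP-challenged DMSO wells and 100% = DMSO wells without ATP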
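Material – parental CHO cells · Reagent – ATP stimulus · Compound – single nominal dose of 5.6 µM per compound · Detection – Fluo-8 fluorescence · Read-out basis – percent inhibition of calcium signal · Controls – ATP-challenged DMSO wells low, unchallenged DMSO wells high · Repeats – no replicates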
OX1R antag-2: OX1R (HCRTR1) antagonists, primary screen, fluorescence, CHO/OX1R cells, Fluo-8 calcium, orexin A; inhibition, % at 5 µM; Orexin/Hypocretin receptor type 1 (Homo sapiens), O43613; Fluo-8 calcium fluorescence; hit rate 0.43% among 330,000;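 active = inhibition above its plate's threshold, mean inhibition of all tested compounds on the plate plus 3 SD, cut at about 37% in these data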;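 note: 0% = orexin A challenge wells and 100% = SB-334867-A antagonist wells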
TRPML3 ag: human TRPML3 channel agonists, primary screen, cell-based, HEK293 TRPML3-YFP, Fluo-8 calcium fluorescence, 3 µM; AID 1448, 2008; hit rate 0.29% among 220,000; activation, % at 3 µM; 100% = the carbachol control signal;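 active = activation above its plate's cutoff, the mean activation of the plate's test wells plus 3 SD, cut at about 12% in these data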;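 note: 0% = DMSO only wells and 100% = carbachol wells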
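Test system – HEK293 line with stable expression of human TRPML3-YFP channel · Control set – carbachol 87 µM final as high control (100%), DMSO as low control (0%) · Signal – Fluo-8 calcium dye fluorescence, ex 470-495, em 515-575 nm · Incubation – 1-h 37 °C dye load, 5-s basal, 120-s post-compound reads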
GPR7 antag conf: GPR7 receptor antagonists, confirmation, cell-based, fluorescence, single concentration | inhibition, % at 4.4 µM | AID 1952, 2009 | hit rate 52% among 2,400 | GPR7-expressing cells, calcium fluorescence antagonist mode | shares compounds with GPR7 antag; in the data active = inhibition above about 24%;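 note: stimulated with the GPR7 agonist NPW; 0% = agonist plus vehicle and 100% = vehicle alone without agonist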
MCHR1 antagonist: MCHR1 antagonists in cells, counter-screen for GPR7 antagonist project, cell-based, fluorescence, human; shares compounds with GPR7 antag; MCHR1-expressing cells, fluorescence antagonist assay; inhibition, % at 4.4 µM; hit rate 62% among 2,400; AID 2148, 2009; in the data active = inhibition above about 22%;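 note: 0% = vehicle with agonist and 100% = vehicle without agonist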
An asterisk follows results filed as active.

O=C(Nc1ccc2ccccc2c1)c1ccccc1O was read as OX1R antag-1 55*, GPR7 antag 30*, CHO parental Ca 9, OX1R antag-2 9, GPR7 antag conf 39* and MCHR1 antagonist 53*.
For CCOc1cc(C2C3=C(CC(C)(C)CC3=O)N(C)C3=C2C(=O)CC(C)(C)C3)ccc1O the results were OX1R antag-1 14, GPR7 antag -4, CHO parental Ca -5 and OX1R antag-2 -4.
For CCOC(=O)C(Cc1ccccc1)NC(=O)CCc1nnc2ccc(N3CCOCC3)nn12 (stereo unspecified) the results were OX1R antag-1 3, GPR7 antag -5, CHO parental Ca 7 and OX1R antag-2 -10.
`Cc1ccc(S(=O)(=O)Nc2ccccc2N(C)S(=O)(=O)c2ccc(C)cc2)cc1` gave OX1R antag-1 32, CHO parental Ca 2 and OX1R antag-2 5.
O=C(Nc1ccccc1)Nc1ccc2snnc2c1 was read as TRPN1 ag 21*, OX1R antag-1 86*, GPR7 antag 25*, CHO parental Ca 31, OX1R antag-2 29, TRPML3 ag 11, GPR7 antag conf 27* and MCHR1 antagonist 60*.
CC(=O)N/C(=C\c1ccccc1)C(=O)OCc1cc(C)ccc1C was read as OX1R antag-1 23, GPR7 antag 13, CHO parental Ca -1 and OX1R antag-2 -7.
O=C(Nc1nnc(SCCC2OCCO2)s1)C1CC(=O)N(c2ccc(F)cc2)C1 (stereo unspecified) was read as OX1R antag-1 17, GPR7 antag 0, CHO parental Ca -4 and OX1R antag-2 3.
For Cc1ccc(S(=O)(=O)N2CCCCC2)cc1NC(=O)COc1ccccc1F the results were TRPN1 ag 3, OX1R antag-1 21, GPR7 antag 3, CHO parental Ca -8, OX1R antag-2 -19 and TRPML3 ag 7.
For COc1ccc(/C=C/C(=O)c2ccc3c(c2)OCO3)c(OC)c1 the results were TRPN1 ag -1, OX1R antag-1 23, GPR7 antag -1, CHO parental Ca -13, OX1R antag-2 -16 and TRPML3 ag -1.
For CCN(CC)C1=CC2=CC(=C(C#N)C#N)CCC2CC1 (stereo unspecified) the results were TRPN1 ag 332*, OX1R antag-1 28, GPR7 antag 58*, CHO parental Ca 99*, OX1R antag-2 107*, TRPML3 ag 298*, GPR7 antag conf 91* and MCHR1 antagonist 105*.
Screening CN(C)CC(CCC(CN(C)C)C(O)(c1ccccc1)c1ccccc1)C(O)(c1ccccc1)c1ccccc1 (stereo unspecified) returned GPR7 antag 53*, GPR7 antag conf 61* and MCHR1 antagonist 68*.
For Cc1ccc(S(=O)(=O)N2CCN(CC(=O)Nc3ccc(N4CCOCC4)cc3)CC2)cc1C the results were TRPN1 ag 1, OX1R antag-1 4, GPR7 antag -7, CHO parental Ca -12, OX1R antag-2 -6 and TRPML3 ag 0.
Clc1ccc(-c2csc(=Nc3cccnc3)n2CCCn2ccnc2)cc1Cl was read as TRPN1 ag 1, OX1R antag-1 38, GPR7 antag 28*, CHO parental Ca -24, OX1R antag-2 -31, TRPML3 ag 0, GPR7 antag conf 28* and MCHR1 antagonist 40*.
Screening O=C1NC(=S)S/C1=C/c1ccc(OC(=O)c2ccco2)cc1 returned OX1R antag-1 52, GPR7 antag 28*, CHO parental Ca -10, OX1R antag-2 -4, GPR7 antag conf 16 and MCHR1 antagonist 23*.
Screening CC(=O)Nc1ccc(OCC(O)CN2CCN(c3ccc(F)cc3)CC2)cc1 (stereo unspecified) returned OX1R antag-1 4, GPR7 antag 8, CHO parental Ca -6 and OX1R antag-2 -18.
Screening COC(=O)c1ccc(NC(=O)c2nc(S(=O)(=O)Cc3cccc(C)c3)ncc2Cl)cc1 returned OX1R antag-1 21, GPR7 antag 32*, CHO parental Ca 28, OX1R antag-2 45, GPR7 antag conf 72* and MCHR1 antagonist 86*.
For Cc1ccc(C2CC(c3ccccc3C)n3nc(N)nc3N2)cc1 (stereo unspecified) the results were TRPN1 ag 6, OX1R antag-1 11, GPR7 antag 26*, CHO parental Ca -5, OX1R antag-2 3, TRPML3 ag 1, GPR7 antag conf 12 and MCHR1 antagonist 3.
Screening O=C(c1ccccc1)c1cccc[n+]1[O-] returned OX1R antag-1 -6, GPR7 antag 2, CHO parental Ca 0 and OX1R antag-2 6.
CCC(C)[C@H](NS(=O)(=O)c1ccc(C)cc1)C(=O)N1CCC(C(=O)N2CCC(C(=O)OC)CC2)CC1 (stereo partly specified) was read as OX1R antag-1 10, GPR7 antag -6, CHO parental Ca -15 and OX1R antag-2 -31.
Screening CCSc1nsc(NC(=O)Nc2cccc(OC)c2)n1 returned OX1R antag-1 52*, GPR7 antag 28*, CHO parental Ca 43*, OX1R antag-2 29, GPR7 antag conf 37* and MCHR1 antagonist 61*.
For COc1ccc(-c2c(C)c3ccc(O)cc3oc2=O)cc1OC the results were OX1R antag-1 5, GPR7 antag 16, CHO parental Ca -19 and OX1R antag-2 1.

Assay outcomes deposited in PubChem by The Scripps Research Institute Molecular Screening Center.
